Data published in publication PMC8545458 (Cell reports, 2021).

Tests used:
Sprague-Dawley rats = details: for Bederson’s neurological score: rat, intracerebroventricular 15 min prior to 60 min MCAo, vs vehicle
[1] = CD-1 mice; value for 686 in brain
[2] = system: C57Bl/6J male mice on high fat diet; experiment: Metabolic testing in Diet Induced Obese; details: DIO mice, 12 mg/kg i.p. daily; for fasting insulin / insulin resistance index (HOMA-IR): vs vehicle
[3] = system: SH-SY5Y-GLuc-SERCaMP cells; experiment: SERCaMP assay, acute treatment paradigm; assay type: cell-based, human; details: 30 μM compound; 200 nM thapsigargin; measured 8 h after thapsigargin
[4] = system: ER calcium store in SH-SY5Y cells; experiment: GCaMPer ER calcium assay; assay type: cell-based, human; details: 16 hour pre-treatment; 50 nM thapsigargin, 30 min
[5] = system: UPRE-NLuc reporter in SH-SY5Y cells; experiment: UPRE luciferase reporter assay; assay type: cell-based, human; details: compound pre-treatment, then 100 nM thapsigargin
[6] = system: primary human skeletal muscle cells; experiment: Human skeletal muscle exodosis assay; assay type: cell-based; details: 30-minute pre-treatment; 100 nM thapsigargin, 8 h
In short: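 Primary human myoblasts are grown in DMEM (4.5 g/L glucose) at 37°C and 5.5% CO2. They are plated at 7.3×10^3 cells/well on 3 mg/ml Matrigel-coated 96-well plates. Medium is sampled 4–8 h after thapsigargin. Secreted GLuc-SERCaMP is read as luminescence 8 h after 100 nM thapsigargin, after injecting 8 μM coelenterazine into 5 μl medium. n=11–12 wells per concentration.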

[7] = system: SH-SY5Y-GLuc-SERCaMP cells; experiment: Oxygen-glucose deprivation; assay type: cell-based, human; details: 16 h hypoxia plus 24 h normoxia; for cell attachment and viability after OGD: drugs added at beginning of OGD
[8] = system: BiP, ERdj4, and ASNS mRNA in SH-SY5Y cells; experiment: ER stress response transcriptional analysis; assay type: cell-based, human; details: 30 μM compounds 16 h prior to 4 h 100 nM thapsigargin
In short: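 SH-SY5Y cells were plated at 2.5×10^5 cells/500 μl in 24-well plates. Test compound (30 μM) was given 16 h before a 4 h exposure to 100 nM thapsigargin. Total RNA was isolated with on-column DNA digestion, and 0.5 μg was reverse-transcribed with cDNA diluted 1:20. BiP reports the ATF6 arm. Data are 2^-ddCq (n=6) versus thapsigargin only, by one-way ANOVA with Dunnett's test.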

[9] = system: BiP/GRP78 protein levels in SH-SY5Y-SERCaMP cells; experiment: BiP immunoblot; assay type: cell-based, human; details: 30 μM compounds 16 h prior to 4 h 100 nM thapsigargin
[10] = system: INS-1 832/13 pTetR TO shWfs1 cells; experiment: Wolfram caspase 3/7 assay; assay type: cell-based, rat; details: compounds and doxycycline for 48 h
[11] = system: SH-SY5Y cells transfected with GLuc-ERS constructs; experiment: GLuc-ERS; assay type: cell-based, human; details: 20 μM
In short: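 SH-SY5Y cells are reverse-transfected with GLuc-ERS reporter constructs: 5 × 10^4 cells are plated onto the transfection complexes in antibiotic-free medium and grown 48 h. OGD is 16 h hypoxia plus 24 h normoxia, with the test compound added at the start of OGD. GLuc is assayed in medium and lysates with coelenterazine. The secretion index is extracellular/intracellular GLuc. n=9–15 wells.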

SH-SY5Y cells = experiment: Endogenous SERCaMPs; assay type: cell-based, human; details: 20 μM
In short: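 SH-SY5Y cells were seeded at 5×10^4 cells/well in 96-well plates and given 16 h hypoxia plus 24 h normoxia with test compound (20 μM). At reperfusion, medium was fully exchanged to phenol red-free, serum-free esterase buffer (NaCl, KCl, MgCl2, CaCl2, glucose, 20 mM HEPES), collected 8 h later, and mixed 1:1 with 100 μM fluorescein […] substrate ([…]). Fluorescence (ex 465/em 528) was read after 1 h. n=24 wells; two-way ANOVA.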

[12] = system: SH-SY5Y cells stably expressing a constitutively secreted GLuc (SH-SY5Y-GLuc); experiment: SH-SY5Y-GLuc counterscreen; assay type: cell-based, human; details: 19 h treatment
In short: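 The counterscreen used SH-SY5Y cells expressing untagged, constitutively secreted Gaussia luciferase in 1536-well plates. Cells were exposed to test compound for 19 h, and GLuc was read from the medium. The ER-to-Golgi transport blocker brefeldin A (19 h) was titrated on each of eight plates as a control (n=2 per concentration).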

[13] = system: SH-SY5Y human neuroblastoma cells stably expressing GLuc-SERCaMP; experiment: GLuc-SERCaMP assay; assay type: cell-based; details: 4 h, read-out: EC50, GLuc-SERCaMP secretion in response to thapsigargin
[14] = 16 h hypoxia plus 24 h normoxia

CC(C)C[C@H]1C(=O)N2CCC[C@H]2[C@]2(O)O[C@](NC(=O)[C@@H]3C=C4c5cccc6c5c(c(Br)n6C(=O)NC5CC5)C[C@H]4N(C)C3)(C(C)C)C(=O)N12.Cl [analog 688, (6aR,9R)-5-bromo-N4-cyclopropyl-N9-((2R,5S,10aS,10bS)-10b-hydroxy-5-isobutyl-2-isopropyl-3,6-dioxooctahydro-8H-oxazolo[3,2-a]pyrrolo[2,1-c]pyrazin-2-yl)-7-methyl-6a,7,8,9-tetrahydroindolo[4,3-fg]quinoline-4,9(6H)-dicarboxamide, HCl]
Bederson’s neurological score (Sprague-Dawley rats): significant reduction
metabolic conversion to the parent bromocriptine molecule [1]: no detectable conversion
change in body weight following the first week of injections [2]: did not show
cumulative caloric intake and energy expenditure during the three weeks of treatment [2]: did not show
fasting glucose levels at 4 hours [2]: reduced fasting glucose levels
food intake at the end of the second and third week of injections [2]: did not show
fasting insulin [2]: reduced
insulin resistance index (HOMA-IR) [2]: reduced

COc1ccc2c(c1)[C@]13CCCC[C@@H]1[C@H](C2)N(C)CC3 [dextromethorphan]
SERCaMP release, compound added 30 min pre- to 2 hours post-thapsigargin [3]: inhibited SERCaMP release
SERCaMP release, compound added 4 hours post-thapsigargin [3]: inactive
effect on ER calcium (GCaMPer fluorescence) [4]: no effect
UPRE-NLuc activation [5]: diminished UPRE-NLuc activation
GLuc-SERCaMP release in primary human skeletal muscle cells [6]: partially attenuated GLuc-SERCaMP release

O=C1CN(/N=C/c2ccc(-c3ccc([N+](=O)[O-])cc3)o2)C(O)=N1 [dantrolene]
SERCaMP release, compound added 30 min pre- to 2 hours post-thapsigargin [3]: inhibited SERCaMP release
SERCaMP release, compound added 4 hours post-thapsigargin [3]: inactive
UPRE-NLuc activation [5]: inactive
GLuc-SERCaMP release in primary human skeletal muscle cells [6]: partially attenuated GLuc-SERCaMP release
GLuc-SERCaMP secretion after OGD [7]: decreased GLuc-SERCaMP secretion
cell attachment and viability after OGD [7]: improved cell attachment and viability

CC(C)C[C@H]1C(=O)N2CCC[C@H]2[C@]2(O)O[C@](NC(=O)[C@@H]3C=C4c5cccc6c5c(c(Br)n6C(=O)C5CC5)C[C@H]4N(C)C3)(C(C)C)C(=O)N12.Cl [analog 686, (6aR,9R)-5-bromo-4-(cyclopropanecarbonyl)-N-((2R,5S,10aS,10bS)-10b-hydroxy-5-isobutyl-2-isopropyl-3,6-dioxooctahydro-8H-oxazolo[3,2-a]pyrrolo[2,1-c]pyrazin-2-yl)-7-methyl-4,6,6a,7,8,9-hexahydroindolo[4,3-fg]quinoline-9-carboxamide, HCl]
reduction of infarction volume compared with bromocriptine (Sprague-Dawley rats; rat MCAO): more effective than bromocriptine
Bederson’s neurological score (Sprague-Dawley rats): significant reduction
metabolic conversion to the parent bromocriptine molecule [1]: < 1%

CC(C)C[C@H]1C(=O)N2CCC[C@H]2[C@]2(O)O[C@](NC(=O)[C@@H]3C=C4c5cccc6[nH]c(Br)c(c56)C[C@H]4N(C)C3)(C(C)C)C(=O)N12 [bromocriptine]
SERCaMP release, compound added 30 min pre- to 2 hours post-thapsigargin [3]: inhibited SERCaMP release
SERCaMP release, compound added 4 hours post-thapsigargin [3]: inactive
effect on ER calcium (GCaMPer fluorescence) [4]: stabilizing effect on ER calcium
UPRE-NLuc activation [5]: diminished UPRE-NLuc activation
BiP mRNA levels [8]: reduced expression of BiP
BiP/GRP78 protein levels [9]: reduced thapsigargin-induced accumulation
GLuc-SERCaMP release in primary human skeletal muscle cells [6]: partially attenuated GLuc-SERCaMP release
caspase 3/7 activation associated with Wfs1 knockdown [10]: reduced caspase 3/7 activation
GLuc-SERCaMP secretion after OGD [7]: decreased GLuc-SERCaMP secretion
cell attachment and viability after OGD [7]: improved cell attachment and viability
thapsigargin-induced release of GLuc-ERS reporter proteins ([11]; 30 min pre-treatment, 200nM thapsigargin 8 h): broadly inhibited thapsigargin-induced release of the reporter proteins
OGD-induced release of GLuc-ERS reporter proteins [11, 14]: broadly reduced the OGD-induced release of the reporter proteins
thapsigargin-induced secretion of PDI, MANF, and carboxylesterases (SH-SY5Y cells; 0.5 h before or 1 h following 200 nM thapsigargin): reduced thapsigargin-induced secretion of all three proteins
OGD-induced release of carboxylesterases (SH-SY5Y cells; [14]): decreased
Bederson’s neurological score (Sprague-Dawley rats): significant reduction
change in body weight following the first week of injections [2]: significant decrease in body weight
cumulative caloric intake and energy expenditure during the three weeks of treatment [2]: significantly higher
fasting glucose levels at 4 hours [2]: reduced fasting glucose levels
food intake at the end of the second and third week of injections [2]: elevated
glucose excursion AUC in glucose tolerance tests [2]: reduced the glucose excursion AUC
fasting insulin [2]: reduced
insulin resistance index (HOMA-IR) [2]: reduced

COc1ccc(CCN(C)CCCC(C#N)(c2ccc(OC)c(OC)c2)C(C)C)cc1OC (stereo not drawn) [verapamil]
SERCaMP release, compound added 30 min pre- to 2 hours post-thapsigargin [3]: inhibited SERCaMP release
SERCaMP release, compound added 4 hours post-thapsigargin [3]: inactive
UPRE-NLuc activation [5]: diminished UPRE-NLuc activation
BiP mRNA levels [8]: reduced expression of BiP
GLuc-SERCaMP release in primary human skeletal muscle cells [6]: partially attenuated GLuc-SERCaMP release
caspase 3/7 activation associated with Wfs1 knockdown [10]: reduced caspase 3/7 activation

C[C@@H]1C[C@@H]([C@H](O)CC2CC(=O)NC(=O)C2)C(=O)[C@@H](C)C1 [cycloheximide]
activity in the SH-SY5Y-GLuc counterscreen [12]: inhibitory activity

C/C=C(/C)C(=O)O[C@H]1C(C)=C2[C@H]([C@@H]1OC(=O)CCCCCCC)[C@@](C)(OC(C)=O)C[C@H](OC(=O)CCC)[C@@]1(O)[C@H]2OC(=O)[C@@]1(C)O [Thapsigargin]
EC50 [13]: 0.112 µM

COc1ccc([C@@H]2Sc3ccccc3N(CCN(C)C)C(=O)[C@@H]2OC(C)=O)cc1 [diltiazem]
SERCaMP release, compound added 30 min pre- to 2 hours post-thapsigargin [3]: inhibited SERCaMP release
SERCaMP release, compound added 4 hours post-thapsigargin [3]: inactive
effect on ER calcium (GCaMPer fluorescence) [4]: no effect
UPRE-NLuc activation [5]: inactive
GLuc-SERCaMP release in primary human skeletal muscle cells [6]: partially attenuated GLuc-SERCaMP release
caspase 3/7 activation associated with Wfs1 knockdown [10]: reduced caspase 3/7 activation
GLuc-SERCaMP secretion after OGD [7]: decreased GLuc-SERCaMP secretion
cell attachment and viability after OGD [7]: improved cell attachment and viability
